High-throughput results: PubChem, Sanford-Burnham Center for Chemical Genomics
Apaf-1 inh: human Apaf-1 inhibition. 0.71% of 330,000 active. reconstituted apoptosome caspase-3 activity, DEVD-Rh110 fluorescence. inhibition, % at 20 µM; active = inhibition of at least 40% at 20 µM;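 also: plate controls were DMSO wells for no effect and DEVD-CHO caspase inhibitor wells for full effect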
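System – cell-free apoptosome with Apaf-1, procaspase-3 and caspase-9 · Buffer or medium – pH 7.5 Hepes buffer with CHAPS, BSA, DTT · Also added – cytochrome c with DEVD-Rh110 · Times – 30 min compound preincubation, 50 min activation, room temperature · Technique – Rh110 fluorescence intensity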
SENP7 block: blocks the human protease SENP7. 1.5% of 330,000 active. AID 434973. recombinant SENP7, Z-RLRGG-aminoluciferin luminescence, 40 min. inhibition, % at 5 µM;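 active = inhibition above about 50% at the single test dose, limit read from the data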;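 also: plate controls were DMSO with enzyme for no effect and no enzyme buffer wells for full effect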
SENP8 block-1: blocks the human protease SENP8; 1.2% of 330,000 active; inhibition, % at 10 µM; purified SENP8, Z-RLRGG-aminoluciferin cleavage, luminescence; in the data active = inhibition above about 50%
UBC13 polyUb: inhibitors of human UBC13 polyubiquitin chain formation | P61088 | TR-FRET | inhibition, % at 20 µM | 0.47% of 330,000 active | AID 485273; in the data active = inhibition above about 45%, passing the limit was not always enough
SENP6 inh: inhibitors of human SENP6 protease. Q9GZR1. Recombinant SENP6 catalytic domain, aminoluciferin luminescence. inhibition, % at 10 µM. 1.8% of 330,000 active;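 active = inhibition above about 50% at the single tested dose, limit read from the data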;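 also: plate controls were DMSO wells with enzyme for no effect and DMSO wells lacking enzyme for full effect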
Target sequence (Q9GZR1 628-1112 limits assumed): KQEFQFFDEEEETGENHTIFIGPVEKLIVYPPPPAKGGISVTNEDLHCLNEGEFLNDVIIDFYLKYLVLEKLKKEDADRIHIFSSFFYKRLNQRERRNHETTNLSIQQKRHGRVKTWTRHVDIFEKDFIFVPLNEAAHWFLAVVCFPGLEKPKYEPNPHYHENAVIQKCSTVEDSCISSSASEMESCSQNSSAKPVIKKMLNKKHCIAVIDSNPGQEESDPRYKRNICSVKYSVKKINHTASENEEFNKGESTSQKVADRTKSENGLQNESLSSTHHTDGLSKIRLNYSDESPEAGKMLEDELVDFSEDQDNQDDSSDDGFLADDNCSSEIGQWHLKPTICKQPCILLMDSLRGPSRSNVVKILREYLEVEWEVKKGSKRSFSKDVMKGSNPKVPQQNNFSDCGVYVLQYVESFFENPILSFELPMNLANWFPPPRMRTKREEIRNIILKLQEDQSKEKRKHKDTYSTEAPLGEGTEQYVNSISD
SENP8 block-2: blocks human SENP8 cleavage of Nedd8 substrate; inhibition, % at 20 µM; recombinant SENP8, Nedd8 substrate fluorescence; Q96LD8; 0.64% of 360,000 active; AID 602440; in the data active = inhibition mostly above about 40%, no sharp cut-off; inactive = mostly below about 27%
SENP8 conf: confirmation of human SENP8 protease inhibitors | shares compounds with SENP8 block-2 | purified SENP8, Nedd8-AMC/pro-Nedd8 cleavage fluorescence, 30 min | inhibition, % at 25 µM | 15% of 1,400 active; in the data active = inhibition mostly above about 39%, no sharp cut-off; inactive = mostly below about 34%
Numbers without * were called inactive; i = inactive; . = not tested or not shown. In the library only some 3% were active in any assay of this set; here they are far more common.

SMILES | Apaf-1 inh | SENP7 block | SENP8 block-1 | UBC13 polyUb | SENP6 inh | SENP8 block-2 | SENP8 conf
COc1cccc(NC(=O)Nc2ccc(CC(=O)O)cc2)c1 | 0 | 8 | 2 | 3 | 20 | 14 | .
CCOC(=O)c1sc(=S)n(-c2cc(OC)ccc2OC)c1N | 3 | 13 | -3 | -5 | -1 | 40* | 23
O=C(Nc1c(-c2ccccc2)[nH][nH]c1=O)c1cnccn1 | . | . | . | . | . | 40* | 37
CCc1ccccc1N1CN(Cc2cccnc2)CNC1=S | -4 | -8 | -10 | -5 | -17 | 14 | .
O=C1CC(=Nc2ccc([N+](=O)[O-])cc2)NN1c1c(Cl)cc(Cl)cc1Cl | . | . | . | . | . | 95* | 71*
COC(=O)c1ccc(NC(=O)CN(c2ccc(OC)cc2)S(C)(=O)=O)cc1 | 5 | 8 | 2 | 0 | 2 | 41* | 17
COC(=O)C[C@@H]1C=C[C@H](NS(=O)(=O)c2cccc(F)c2)[C@@H](CO)O1 | . | . | . | . | . | -4 | .
COc1ccccc1C(=O)N1CCc2ccccc21 | 0 | -4 | 4 | 8 | -1 | 8 | .
CC1COCC(C)N1C1=C(Cl)C(=O)c2ccccc2C1=O (centres undefined) | . | . | . | . | . | -63 | .
Cc1nc(C)n(C)c(=O)c1-c1ccccc1 | -1 | -6 | -8 | 1 | -21 | 40* | 5
O=C(COC(=O)COc1ccccc1Cc1ccccc1)Nc1cccnc1Cl | 11 | 5 | 10 | 4 | 2 | 23 | .
Cc1ccc(NC(=S)N/N=C/c2ccc([N+](=O)[O-])s2)cc1 | 3 | 2 | 7 | -55 | 24 | 40* | 53*
Cc1c(N=C2N=C(NC(=O)c3cccs3)c3ccccc32)c(=O)n(-c2ccccc2)n1C | 4 | 4 | 8 | -117 | 1 | 60* | 17
O=c1c2cnn(-c3ccccc3)c2nc(-c2cccs2)n1-c1ccc(Br)cc1 | 8 | -3 | 4 | 26 | 7 | -115 | .
Cc1cc(C)cc(SCc2noc(C(=O)NCC3CC3)c2C(=O)NCC2CC2)c1 | 21 | 8 | 1 | 6 | -1 | . | .
COc1ccc(/C=N/Nc2nc(N3CCCC3)nc(N3CCCC3)n2)cc1O | 1 | -5 | -12 | -18 | -25 | -8 | .
CC(=O)C1=NN(c2ccccc2)C(c2ccc3c(c2)OCO3)N1c1ccc(N2CCOCC2)cc1 (centres undefined) | 9 | 0 | -8 | -16 | -8 | 44* | 18
CCN1CCN(CCCNC(=O)CCC(=O)N2CCOc3ccccc32)CC1 | 22 | -9 | -16 | 3 | -14 | 14 | .
Cc1ccoc1C(=O)NCCCNC(=O)c1occc1C | 0 | -1 | 1 | -20 | -4 | 62* | 82*
CN(C)c1ccc(N2CN=C3SCC(=O)N3C2)cc1 | 26 | 9 | -1 | -6 | 6 | 52* | 17
CCc1cccc2c1Sc1ccccc1CC2N1CCNCC1 (centres undefined) | 13 | 12 | -11 | 14 | -36 | 44* | 14
C=CCn1c(=O)c2ccccc2n2c(SCC(C)=O)nnc12 | -1 | 2 | -6 | -2 | -15 | -2 | .
O=C(NCCCN1CCCC1)c1ccc(CS(=O)(=O)c2c(Cl)cccc2Cl)o1 | 18 | 5 | 10 | -9 | -2 | 18 | .
COC/C=C/C1=CC2=CC(=O)C(C)(OC(=O)c3cnc4ccccc4n3)C(=O)C2=CN1Cc1ccc(OC)cc1 (centres undefined) | 26 | 6 | 3 | -59 | 16 | 37 | .
CC(C)Nc1ccc(C(CC(N)=O)NC(=O)c2ccccc2)cc1[N+](=O)[O-] (centres undefined) | 5 | 4 | -1 | -71 | -10 | 44* | 7
CCN1/C(=C/c2ccc3cccc(C)c3[n+]2CC)Sc2ccccc21 | 14 | -11 | -4 | i | -16 | 21 | .
O=S(=O)(Nc1cccc(-c2nc3cccnc3s2)c1)c1cccs1 | -4 | 8 | -14 | 6 | -4 | -140 | .
COC(=O)Nc1ccc(S(=O)(=O)NC2CCS(=O)(=O)C2)cc1 (centres undefined) | -30 | 6 | 6 | 2 | 20 | 45* | 32
Cc1cccc2cc(C(c3nnnn3Cc3ccc4c(c3)OCO4)N3CCCC3)c(=O)[nH]c12 (centres undefined) | 5 | 7 | -7 | -7 | 2 | -45 | .
